In brackets after ≈: the same amount, converted by molar mass.
Assays:
[1] = Antifungal activity against Malassezia pachydermatis at 1000 ug/disc after 48 hrs by disc diffusion assay; assay type: functional
In short: (§1)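 Fungal disc diffusion with inoculum from SDA spores (filamentous) or SDB culture (yeast). Test cultures were swabbed on agar, and discs at 1000 µg/disc were left 30 min at room temperature, with a solvent negative control. Plates were incubated 48 h at 27 °C. Zone of inhibition was measured in mm, and the experiment was repeated twice.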

Candida albicans [2] = assay: Antifungal activity against Candida albicans MTCC 227 at 1000 ug/disc after 48 hrs by disc diffusion assay; assay type: functional; details: MTCC 227, 48 h, read-out: IZ; in short: as §1
Botrytis cinerea [3] = assay: Antifungal activity against Botrytis cinerea at 1000 ug/disc after 48 hrs by disc diffusion assay; assay type: functional; details: read-out: IZ; in short: as §1
Staphylococcus aureus [4] = assay: Antibacterial activity against Staphylococcus aureus MTCC 96 after 24 hrs by twofold serial dilution method; assay type: functional; details: MTCC 96, 24 h
In short: (§2)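 Bacteria grown in Mueller Hinton broth for 24 h at 37 °C and diluted to about 10^4 CFU/ml. Compound in 2% DMSO was serially diluted two-fold (1000 to 15.62 µg/ml) in medium in 96-well plates and inoculated. Plates were incubated 24 h at 37 °C. 5 µl of broth was spotted onto MHA, and MIC was taken as the lowest concentration with no visible growth on agar.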

Staphylococcus aureus [5] = assay: Antibacterial activity against methicillin-resistant Staphylococcus aureus after 24 hrs by twofold serial dilution method; assay type: functional
In short: (§3)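 Broth microdilution in MHB following the standard bacterial reference method. Compound was dissolved in DMSO (2%) and serially diluted two-fold from 1000 to 15.62 µg/ml in 96-well plates, with an inoculum of about 10^4 CFU/ml. Streptomycin and ciprofloxacin were positive controls. After 24 h at 37 °C, 5 µl of broth was subcultured on MHA. MIC was the lowest concentration without visible growth on agar.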

Micrococcus luteus [6] = assay: Antibacterial activity against Micrococcus luteus after 24 hrs by twofold serial dilution method; assay type: functional; in short: as §2
Klebsiella aerogenes [7] = assay: Antibacterial activity against Enterobacter aerogenes MTCC 111 after 24 hrs by twofold serial dilution method; assay type: functional; details: MTCC 111, 24 h; in short: as §2
Proteus vulgaris [8] = assay: Antibacterial activity against Proteus vulgaris MTCC 1771 after 24 hrs by twofold serial dilution method; assay type: functional; details: MTCC 1771, 24 h; in short: as §2
Klebsiella pneumoniae [9] = assay: Antibacterial activity against Klebsiella pneumoniae MTCC 109 after 24 hrs by twofold serial dilution method; assay type: functional; details: MTCC 109, 24 h; in short: as §2
Salmonella typhimurium [10] = assay: Antibacterial activity against Salmonella Typhimurium MTCC 1251 after 24 hrs by two-fold serial dilution method; assay type: functional, Salmonella enterica subsp. enterica serovar Typhimurium; details: Salmonella enterica, MTCC 1251, 24 h; in short: as §2
[11] = system: Salmonella enterica subsp. enterica serovar Paratyphi B; assay: Antibacterial activity against Salmonella paratyphi B after 24 hrs by twofold serial dilution method; assay type: functional; in short: as §3
[12] = Antifungal activity against Malassezia pachydermatis after 48 to 72 hrs by twofold serial dilution method; assay type: functional
In short: (§4)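 Broth two-fold serial dilution, 1000 to 15.62 µg/ml, with compound dissolved in 2% DMSO, in 96-well plates. Filamentous fungal spores came from 10-day SDA slants at 28 °C, and yeast from SDB grown 48 h at 28 °C. Incubation was 48-72 h at 28 °C. MIC was the lowest concentration with no visible fungal growth.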

Candida albicans [13] = assay: Antifungal activity against Candida albicans MTCC 227 after 48 to 72 hrs by twofold serial dilution method; assay type: functional; in short: as §4
Botrytis cinerea [14] = assay: Antifungal activity against Botrytis cinerea after 48 to 72 hrs by twofold serial dilution method; assay type: functional; in short: as §4
Staphylococcus aureus [15] = assay: Antibacterial activity against Staphylococcus aureus MTCC 96 at 1000 ug/disc after 24 hrs by disc diffusion assay; assay type: functional; details: MTCC 96, 24 h, read-out: IZ
In short: (§5)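 Disc diffusion on Mueller Hinton agar. Cultures (about 10^4 CFU/ml) were swabbed on and dried 10 min. Discs loaded at 1000 µg/disc were left 30 min at room temperature for diffusion, with a solvent negative control. Plates were incubated 24 h at 37 °C. Inhibition zones were measured in mm, and the experiment was done twice.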

Staphylococcus aureus [16] = assay: Antibacterial activity against methicillin-resistant Staphylococcus aureus at 1000 ug/disc after 24 hrs by disc diffusion assay; assay type: functional; details: read-out: IZ
In short: (§6)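 Disc diffusion on Mueller Hinton agar. Bacteria were grown 24 h at 37 °C in MHB and diluted to about 10^4 CFU/ml, swabbed onto plates and dried 10 min. Discs were loaded at 1000 μg/disc and held 30 min at room temperature for diffusion. Solvent served as negative control. After 24 h at 37 °C, inhibition zones were read in mm; run twice.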

Micrococcus luteus [17] = assay: Antibacterial activity against Micrococcus luteus at 1000 ug/disc after 24 hrs by disc diffusion assay; assay type: functional; details: read-out: IZ; in short: as §5
Klebsiella aerogenes [18] = assay: Antibacterial activity against Enterobacter aerogenes MTCC 111 at 1000 ug/disc after 24 hrs by disc diffusion assay; assay type: functional; details: MTCC 111, 24 h, read-out: IZ; in short: as §5
Proteus vulgaris [19] = assay: Antibacterial activity against Proteus vulgaris MTCC 1771 at 1000 ug/disc after 24 hrs by disc diffusion assay; assay type: functional; details: MTCC 1771, 24 h, read-out: IZ; in short: as §5
Klebsiella pneumoniae [20] = assay: Antibacterial activity against Klebsiella pneumoniae MTCC 109 at 1000 ug/disc after 24 hrs by disc diffusion assay; assay type: functional; details: MTCC 109, 24 h, read-out: IZ; in short: as §5
Salmonella typhimurium [21] = assay: Antibacterial activity against Salmonella Typhimurium MTCC 1251 at 1000 ug/disc after 24 hrs by disc diffusion assay; assay type: functional, Salmonella enterica subsp. enterica serovar Typhimurium; details: Salmonella enterica, MTCC 1251, 24 h; read-out: IZ; in short: as §5
[22] = system: Salmonella enterica subsp. enterica serovar Paratyphi B; assay: Antibacterial activity against Salmonella paratyphi B at 1000 ug/disc after 24 hrs by disc diffusion assay; assay type: functional; details: read-out: IZ; in short: as §6

| Structure (SMILES) | inhibition zone (IZ) [1] | zone of inhibition at 1000 µg/disc (Candida albicans [2]) | zone of inhibition at 1000 µg/disc (Botrytis cinerea [3]) | MIC (Staphylococcus aureus [4]) | MIC (Staphylococcus aureus [5]) | MIC (Micrococcus luteus [6]) | MIC (Klebsiella aerogenes [7]) | MIC (Proteus vulgaris [8]) | MIC (Klebsiella pneumoniae [9]) | MIC (Salmonella typhimurium [10]) | MIC [11] | MIC [12] | MIC (Candida albicans [13]) | MIC (Botrytis cinerea [14]) | zone of inhibition at 1000 µg/disc (Staphylococcus aureus [15]) | zone of inhibition at 1000 µg/disc (Staphylococcus aureus [16]) | zone of inhibition at 1000 µg/disc (Micrococcus luteus [17]) | zone of inhibition at 1000 µg/disc (Klebsiella aerogenes [18]) | zone of inhibition at 1000 µg/disc (Proteus vulgaris [19]) | zone of inhibition at 1000 µg/disc (Klebsiella pneumoniae [20]) | further results |
| --- | --- | --- | --- | --- | --- | --- | --- | --- | --- | --- | --- | --- | --- | --- | --- | --- | --- | --- | --- | --- | --- |
| CN1CC2=C(C(=O)c3ccccc3C2=O)C12C(=O)Nc1ccc(Br)cc12 (stereo unspecified) | 10 mm | 10 mm | 11 mm | 15.6 µg/mL (≈ 38.2 µM) | 250 µg/mL (≈ 611 µM) | 62.5 µg/mL (≈ 153 µM) | 62.5 µg/mL (≈ 153 µM) | 125 µg/mL (≈ 305 µM) | 500 µg/mL (≈ 1220 µM) | 31.2 µg/mL (≈ 76.4 µM) | 500 µg/mL (≈ 1220 µM) | 500 µg/mL (≈ 1220 µM) | 500 µg/mL (≈ 1220 µM) | 250 µg/mL (≈ 611 µM) | 20 mm | 12 mm | 17 mm | 16 mm | 12 mm | 10 mm | zone of inhibition at 1000 µg/disc (Salmonella typhimurium [21]): 19 mm; zone of inhibition at 1000 µg/disc [22]: 8 mm |
| CN1C(=O)C2(C3=C(CN2C)C(=O)c2ccccc2C3=O)c2ccccc21 (stereo unspecified) | 11 mm | 9 mm | 8 mm | 62.5 µg/mL (≈ 181 µM) | 250 µg/mL (≈ 726 µM) | 125 µg/mL (≈ 363 µM) | 125 µg/mL (≈ 363 µM) | 125 µg/mL (≈ 363 µM) | 31.2 µg/mL (≈ 90.7 µM) | 125 µg/mL (≈ 363 µM) | 250 µg/mL (≈ 726 µM) | 125 µg/mL (≈ 363 µM) | 250 µg/mL (≈ 726 µM) | 250 µg/mL (≈ 726 µM) | 13 mm | 10 mm | 12 mm | 10 mm | 10 mm | 18 mm | zone of inhibition at 1000 µg/disc (Salmonella typhimurium [21]): 14 mm; zone of inhibition at 1000 µg/disc [22]: 11 mm |
| C#CCN1C(=O)C2(C3=C(CN2C)C(=O)c2ccccc2C3=O)c2ccccc21 (stereo unspecified) | 10 mm | 10 mm | 10 mm | 125 µg/mL (≈ 339 µM) | 125 µg/mL (≈ 339 µM) | 125 µg/mL (≈ 339 µM) | 250 µg/mL (≈ 679 µM) | 500 µg/mL (≈ 1360 µM) | 250 µg/mL (≈ 679 µM) | 62.5 µg/mL (≈ 170 µM) | 250 µg/mL (≈ 679 µM) | 250 µg/mL (≈ 679 µM) | 250 µg/mL (≈ 679 µM) | 250 µg/mL (≈ 679 µM) | 13 mm | 10 mm | 12 mm | 11 mm | 9 mm | 11 mm | zone of inhibition at 1000 µg/disc (Salmonella typhimurium [21]): 15 mm; zone of inhibition at 1000 µg/disc [22]: 10 mm |
